Cl transport mod: KCC2 (human) Cl- transport modulation; Q9H2X9; KCC2 cells, thallium flux FluoZin-2 fluorescence; B-score of Tl+ flux slope (higher = more flux/activation; lower = inhibition) at 10 µM; 2.2% of 190,000 active; AID 1456;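 active = thallium flux slope and its plate-corrected score both differing from the plate sample mean at a set confidence after two filtering rounds, in either direction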;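 note: slope of fluorescence scaled to starting intensity during 10 to 20 s after thallium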
Target sequence (Q9H2X9 whole entry, looked up): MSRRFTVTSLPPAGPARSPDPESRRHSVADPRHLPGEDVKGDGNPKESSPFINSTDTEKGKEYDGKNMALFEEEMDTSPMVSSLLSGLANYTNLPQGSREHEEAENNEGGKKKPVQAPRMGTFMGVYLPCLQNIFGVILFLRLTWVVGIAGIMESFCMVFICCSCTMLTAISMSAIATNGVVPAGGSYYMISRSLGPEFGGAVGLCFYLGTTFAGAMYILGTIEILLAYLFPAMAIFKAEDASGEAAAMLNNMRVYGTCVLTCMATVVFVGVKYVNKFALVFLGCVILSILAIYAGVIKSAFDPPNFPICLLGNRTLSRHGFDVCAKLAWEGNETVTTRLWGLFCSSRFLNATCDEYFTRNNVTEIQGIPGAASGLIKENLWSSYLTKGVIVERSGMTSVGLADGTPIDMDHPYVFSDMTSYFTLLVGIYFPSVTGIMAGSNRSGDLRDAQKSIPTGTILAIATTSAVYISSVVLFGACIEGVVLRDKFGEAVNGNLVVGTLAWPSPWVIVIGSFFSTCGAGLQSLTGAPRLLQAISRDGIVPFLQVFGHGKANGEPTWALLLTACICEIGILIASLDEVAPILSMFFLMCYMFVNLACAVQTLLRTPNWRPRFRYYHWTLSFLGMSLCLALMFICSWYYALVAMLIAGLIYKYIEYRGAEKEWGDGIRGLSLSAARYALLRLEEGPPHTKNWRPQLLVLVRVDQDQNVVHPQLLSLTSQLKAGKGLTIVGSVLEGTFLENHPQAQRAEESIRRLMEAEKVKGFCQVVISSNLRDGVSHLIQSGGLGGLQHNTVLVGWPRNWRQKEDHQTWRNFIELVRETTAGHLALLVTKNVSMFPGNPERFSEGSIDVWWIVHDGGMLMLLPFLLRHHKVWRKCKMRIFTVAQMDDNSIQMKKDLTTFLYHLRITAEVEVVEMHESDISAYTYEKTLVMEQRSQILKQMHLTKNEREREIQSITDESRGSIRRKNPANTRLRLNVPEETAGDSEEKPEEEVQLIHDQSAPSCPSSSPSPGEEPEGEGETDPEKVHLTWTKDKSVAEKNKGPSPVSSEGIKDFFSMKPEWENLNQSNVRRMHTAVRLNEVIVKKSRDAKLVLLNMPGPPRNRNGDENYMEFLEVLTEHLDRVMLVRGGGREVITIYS
STAT1 inh: reduces IFN-gamma driven STAT1 reporter signal; 0.35% of 200,000 active; AID 920; NIH 3T3 STAT1-luciferase reporter, luminescence; inhibition, % at 5.5 µM;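 active = inhibition above a set limit, the mean inhibition across all tested compounds plus 3 SD, cut at about 34% in these data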
STAT1 activator: STAT1 signaling activation | NIH 3T3 STAT1-luciferase reporter, IFN-gamma, luminescence; 100% = IFN-gamma alone, no compound | activation (% of control), % at 5.5 µM | 2.6% of 200,000 active | AID 932;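 active = activation above the screen-wide mean activation plus 3 SD, cut at about 130% in these data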
HSV replic up: increases HSV replication in cells | HSV replication augmentation in cells, fold increase | maximum fold increase | 0.005% of 220,000 active; in the data active = maximum fold increase above about 1.5; tested in PC3 cells
STAT3 inh: STAT3 signaling inhibition. U3A cells, IL-6 STAT3-luciferase reporter, luminescence; host cell line lacks STAT1. inhibition, % at 5.5 µM. 0.89% of 190,000 active. AID 862;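 active = inhibition above the mean inhibition across all screened compounds plus 3 SD, cut at about 44% in these data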
STAT3 act: activators of IL-6 induced STAT3 signaling. U3A cells, IL-6 STAT3-luciferase reporter, luminescence; 100% = signal with IL-6 EC80 alone. activation (% of control), % at 5.6 µM. 0.91% of 190,000 active. AID 871;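 active = activation above the screen-wide mean of compound activation plus 3 SD, cut at about 130% in these data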
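System – human U3A cells carrying STAT3-luciferase construct · Probe or stimulus – Interleukin-6, 33 ng/mL · Schedule – compound 1 h, then IL-6 6 h at 37 °C · Signal – luminescence from STAT3-driven luciferase reporter · Evaluation – percent of IL-6-only median luminescence · Benchmarks – IL-6-only high control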
Numbers stand for hits; – = inactive; · = no result shown. Shown are actives, neighbours in structure and some others; about 5.5% of the full set was active somewhere.

SMILES	Cl transport mod	STAT1 inh	STAT1 activator	HSV replic up	STAT3 inh	STAT3 act
O=S(=O)(C/C(=C/CO)S(=O)(=O)c1ccccc1)c1ccccc1	·	–	260.0	–	47.7	–
COc1cccc(-c2noc(-c3ccc(Cl)nc3)n2)c1	–	–	151	–	–	144
O=C1C(C=NCCN2CCOCC2)=C(O)c2ccccc21	–	–	133.4	–	–	–
Cc1ccc(C(C)C)c(OCc2ccc(C(=O)N/N=C/c3cccc(O)c3O)cc2)c1	–	–	–	–	–	–
CCn1c(-c2csc3c2CCCC3)n[nH]c1=S	–	–	–	–	–	–
COc1cc2nc(CCc3ccccc3)oc(=O)c2cc1OC	–	–	–	–	–	–
O=C(N/N=C\c1cc(Br)cs1)C1COc2ccccc2O1 (stereo unspecified)	–	–	–	–	–	–
CCn1c2ccccc2c(=O)c2ccccc21	–	–	–	–	–	–
CCCC(=O)Nc1nc(-c2ccc(OC)cc2)cs1	–	–	–	–	–	–
Cc1ccc(C2C(C#N)=C(N)N(c3ncn[nH]3)C3=C2C(=O)CC(C)(C)C3)cc1 (stereo unspecified)	–	–	–	–	–	–
c1ccc(-c2noc(-c3cccnc3)n2)cc1	–	–	150	–	–	–
Cc1noc(N)c1C(=O)Nc1ccc(C(C)(C)C)cc1	–	–	143	–	–	–
O=c1sc2ccccc2n1CCOc1ccccc1	–	–	142.0	–	–	–
CCOc1ccc(N2C(=O)CC(Sc3ccccc3C(=O)O)C2=O)c([N+](=O)[O-])c1 (stereo unspecified)	–	–	–	–	–	–
CCC(Oc1nc2ccccc2nc1-c1ccccc1NC(C)=O)C(=O)c1ccccc1 (stereo unspecified)	·	–	–	–	–	–
CCCCOC(=O)Nc1ccc(C(C)C)cc1	–	–	130.3	–	–	–
Cc1ccc(C(=O)CCNc2ccc(Br)cc2)o1	–	–	–	–	–	–
CCCCOC(=O)Nc1nnc(C(C)C)s1	–	–	129.7	–	–	–
CSc1nc(-c2ccccc2)[nH]c(=S)c1C(C)=O	21	–	–	–	–	133
COc1ccc(-c2noc(-c3cccnc3)n2)cc1OC	–	–	140	–	–	–
Cc1sc2ncnc(NCC3(N4CCOCC4)CCCCC3)c2c1C	–	–	–	–	–	–
Cc1ccc2nc(SCC(=O)Nc3ccc(F)c([N+](=O)[O-])c3)[nH]c2c1	–	–	–	–	–	–
O=[N+]([O-])c1ccc(Oc2ccc(C(F)(F)F)cn2)cc1	–	–	141.7	–	–	–
O=C(Nc1ccc2nn(-c3ccccc3)nc2c1)c1ccco1	–	–	131.7	–	–	–
COc1cccc(C(=O)Nc2cc3c(cc2C(C)=O)OCCO3)c1	–	–	–	–	–	–
SMILES	Cl transport mod	STAT1 inh	STAT1 activator	HSV replic up	STAT3 inh	STAT3 act
Cc1ccn2c(C(=O)c3ccc(Cl)cc3)cnc2c1	–	–	145.7	–	–	–
COc1cc(/C=C/C(=O)O)cc(S(=O)(=O)NCCO)c1OC	–	–	–	–	–	–
Cc1ccc(NC(=O)ON=C2CCCC2)cc1	–	–	129.6	–	–	–
COc1ccc(S(=O)(=O)NCCSCc2cccs2)cc1	·	–	–	–	–	–
Cc1ccsc1/C=N/NC(=O)c1cccs1	–	–	134	–	–	–
COc1cccc(CN=C2Nc3ccccc3CS2)c1	–	–	147.3	–	–	–
COc1ccc(OC)c(NC(=O)Cn2cc(C=O)c3ccccc32)c1	–	–	–	–	–	–
CC(OC(=O)c1ccncc1)C(=O)Nc1cc(S(=O)(=O)N2CCCCC2)ccc1Cl (stereo unspecified)	–	–	–	–	–	–
Cc1nc(N(C)C)c2sc(=S)n(Cc3ccccc3)c2n1	–	–	–	–	–	–
CCn1cc(-c2nnnn2-c2ccc(Cl)cc2)c(=O)c2ccccc21	–	–	–	–	–	–
